{"source": "ChEMBL document CHEMBL3407438", "about": "“Discovery of potent, orally bioavailable, small-molecule inhibitors of WNT signaling from a cell-based pathway screen” (J Med Chem, 2015)", "key": {"[1]": {"test": "Clearance in NMRI mouse at 0.2 mg/kg, iv", "assay_type": "ADME, organism-based", "design": "dose 0.2 mg/kg, route intravenous", "details": "in vivo", "procedure,_shortened": "(§1)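 Female NMRI mice (n = 5) given a single iv bolus (0.2 mg/kg per compound) or oral gavage (0.5 mg/kg per compound) as a cassette, in DMSO/PEG 200/water. Serial retro-orbital blood was drawn under isoflurane from 3 animals per route at 0.1 (iv), 0.25 (po), 0.5, 1, 2, 4 and 6 h. Plasma was quantified by LC–MS/MS.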"}, "[2]": {"test": "Tmax in NMRI mouse at 0.2 mg/kg, iv", "assay_type": "ADME, organism-based", "design": "dose 0.2 mg/kg, route intravenous", "details": "in vivo", "procedure,_shortened": "as §1"}, "[3]": {"test": "Half life in NMRI mouse at 0.2 mg/kg, iv", "assay_type": "ADME, organism-based", "design": "dose 0.2 mg/kg, route intravenous", "details": "in vivo", "procedure,_shortened": "as §1"}, "[4]": {"test": "Clearance in Wistar rat at 0.2 mg/kg, iv", "assay_type": "ADME, organism-based", "design": "dose 0.2 mg/kg, route intravenous", "details": "in vivo", "procedure,_shortened": "(§2)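 Male Wistar rats (n = 6) received cassette dosing, either iv bolus at 0.2 mg/kg or oral gavage at 0.5 mg/kg per compound, in DMSO/PEG 200/water. Plasma levels were measured by UPLC–MS/MS.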"}, "[5]": {"test": "AUC in Wistar rat at 0.2 mg/kg, iv", "assay_type": "ADME, organism-based", "design": "dose 0.2 mg/kg, route intravenous", "details": "plasma", "procedure,_shortened": "as §2"}, "[6]": {"test": "Tmax in Wistar rat at 0.5 mg/kg, po", "assay_type": "ADME, organism-based", "design": "dose 0.5 mg/kg, route oral", "details": "in vivo", "procedure,_shortened": "as §2"}, "[7]": {"test": "AUC in Wistar rat at 0.5 mg/kg, po", "assay_type": "ADME, organism-based", "design": "dose 0.5 mg/kg, route oral", "details": "plasma", "procedure,_shortened": "as §2"}, "[8]": {"target": "T1, Poly [ADP-ribose] polymerase tankyrase-1 (Homo sapiens, UniProt O95271)", "T1 sequence (O95271 whole entry)": "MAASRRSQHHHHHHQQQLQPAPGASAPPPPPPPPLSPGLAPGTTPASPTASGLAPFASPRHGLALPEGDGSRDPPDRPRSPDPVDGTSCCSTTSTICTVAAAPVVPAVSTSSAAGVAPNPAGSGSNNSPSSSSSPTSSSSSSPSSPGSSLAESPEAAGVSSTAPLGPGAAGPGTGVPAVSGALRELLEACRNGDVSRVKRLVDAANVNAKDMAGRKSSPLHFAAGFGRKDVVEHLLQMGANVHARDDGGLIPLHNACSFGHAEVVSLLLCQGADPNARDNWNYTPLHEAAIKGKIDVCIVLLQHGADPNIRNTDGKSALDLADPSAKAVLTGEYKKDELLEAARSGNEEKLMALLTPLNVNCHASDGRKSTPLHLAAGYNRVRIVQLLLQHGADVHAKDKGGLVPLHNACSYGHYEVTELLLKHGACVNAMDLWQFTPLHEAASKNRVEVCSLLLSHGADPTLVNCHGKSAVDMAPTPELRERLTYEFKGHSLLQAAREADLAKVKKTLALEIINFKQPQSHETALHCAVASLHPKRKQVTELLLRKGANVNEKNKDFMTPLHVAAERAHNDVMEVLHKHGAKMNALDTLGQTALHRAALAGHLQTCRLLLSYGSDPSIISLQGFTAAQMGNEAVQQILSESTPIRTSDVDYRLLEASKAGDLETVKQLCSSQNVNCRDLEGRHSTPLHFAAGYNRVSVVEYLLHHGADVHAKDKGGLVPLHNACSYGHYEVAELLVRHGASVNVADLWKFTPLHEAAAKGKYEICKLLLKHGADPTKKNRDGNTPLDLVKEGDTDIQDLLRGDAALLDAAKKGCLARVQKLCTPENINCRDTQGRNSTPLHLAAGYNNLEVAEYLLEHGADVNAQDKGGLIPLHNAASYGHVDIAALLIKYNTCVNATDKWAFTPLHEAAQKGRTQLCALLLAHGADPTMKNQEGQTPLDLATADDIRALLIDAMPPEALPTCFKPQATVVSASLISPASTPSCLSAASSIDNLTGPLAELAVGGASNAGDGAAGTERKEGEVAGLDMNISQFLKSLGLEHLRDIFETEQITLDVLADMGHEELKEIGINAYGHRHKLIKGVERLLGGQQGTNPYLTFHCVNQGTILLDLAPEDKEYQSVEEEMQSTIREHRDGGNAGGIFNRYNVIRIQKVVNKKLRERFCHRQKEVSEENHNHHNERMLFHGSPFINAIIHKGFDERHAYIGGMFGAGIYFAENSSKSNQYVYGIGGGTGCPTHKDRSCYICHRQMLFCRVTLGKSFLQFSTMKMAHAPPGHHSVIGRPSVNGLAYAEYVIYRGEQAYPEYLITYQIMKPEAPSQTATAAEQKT", "test": "Inhibition of GST-tagged TNKS1 (1023 to 1327 aa) (unknown origin) after 90 mins by HTRF assay"}, "[9]": {"test": "Thermodynamic aqueous solubility of the compound in phosphate buffer at pH 7.4", "assay_type": "physicochemical", "procedure,_shortened": "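Kinetic and thermodynamic aqueous solubilities were measured in phosphate buffer at pH 7.4.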"}, "Cytochrome P450 2C8": {"target": "T2, Cytochrome P450 2C8 (Homo sapiens, UniProt P10632)", "T2 sequence (P10632 whole entry)": "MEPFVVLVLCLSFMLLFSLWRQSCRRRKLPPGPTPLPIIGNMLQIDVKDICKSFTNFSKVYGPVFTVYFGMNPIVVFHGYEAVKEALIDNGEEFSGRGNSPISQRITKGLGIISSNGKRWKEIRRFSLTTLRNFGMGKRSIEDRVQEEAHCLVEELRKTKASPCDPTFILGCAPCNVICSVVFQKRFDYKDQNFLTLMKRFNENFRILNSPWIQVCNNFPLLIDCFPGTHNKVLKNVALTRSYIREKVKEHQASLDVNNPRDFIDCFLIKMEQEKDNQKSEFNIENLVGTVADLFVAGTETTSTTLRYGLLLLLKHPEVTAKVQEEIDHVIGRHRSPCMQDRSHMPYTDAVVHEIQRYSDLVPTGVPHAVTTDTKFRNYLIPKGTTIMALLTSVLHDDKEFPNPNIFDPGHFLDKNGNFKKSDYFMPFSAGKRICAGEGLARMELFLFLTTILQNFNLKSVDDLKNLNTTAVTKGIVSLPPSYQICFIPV", "test": "Inhibition of CYP2C8 (unknown origin)", "assay_type": "ADME"}, "COLO 205": {"tested_on": "COLO 205", "test": "Effect on TCF1 level in human COLO205-F1756 clone 4 cells harboring APC mutant and TCF/LEF responsive element at 350 nM by immunoblotting", "assay_type": "functional, cell-based"}, "[10]": {"test": "Antitumor activity against human COLO205-F1756 clone 4 cells harboring APC mutant xenografted in CrTac:NCr-Foxn1nu mouse assessed as reduction in tumor weight at 70 mg/kg, po bid for 9 days relative to control", "assay_type": "functional, COLO 205", "design": "scale not given: the % may be the effect or the level left", "procedure,_shortened": "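Female athymic nude mice were implanted sc in the flank with 3 million COLO205-F1756 clone 4 cells. At about 100 mm3, groups of n = 8 were gavaged at 70 mg/kg bid or with vehicle (10% DMSO, 5% Tween 20 in saline). Luminescent flux was imaged after sc D-luciferin 2 and 6 h post final dose, then tumours were excised and weighed. Mann–Whitney U test.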"}, "Plasma": {"tested_on": "Plasma", "test": "Drug uptake in plasma of human COLO205-F1756 clone 4 cells harboring APC mutant xenografted CrTac:NCr-Foxn1nu mouse at 70 mg/kg, po bid for 9 days measured after 2 to 6 hrs", "assay_type": "ADME, organism-based, COLO 205", "design": "dose 70 mg/kg, route oral", "details": "in vivo", "procedure,_shortened": "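In COLO205-F1756 clone 4 xenograft-bearing nude mice dosed orally at 70 mg/kg bid, cardiac blood and tumours were taken 2 and 6 h after the final dose. Tumours were homogenized in 3 v/w PBS, methanol-extracted with internal standard, and total levels were measured by UPLC–MS/MS (MRM, positive ion).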"}, "in vivo": {"test": "in vivo", "details": "Wistar, rat, iv, 0.2 mg/kg"}}, "note": "Active and inactive are the calls of the source. The rule behind the calls is not given here."}
{"smiles": "Cn1cc(-c2ccc(-c3cncc(Cl)c3N3CCC4(CCNC4=O)CC3)cc2)cn1", "values": [{"measurement": "clearance", "setting": "[1]", "result": 31, "unit": "mL/min/kg"}, {"measurement": "Tmax", "setting": "[2]", "result": 6, "unit": "min"}, {"measurement": "half-life", "setting": "[3]", "result": 33, "unit": "min"}, {"measurement": "clearance", "setting": "[4]", "result": 26, "unit": "mL/min/kg"}, {"measurement": "AUC", "setting": "[5]", "result": 130, "unit": "ng·h/mL"}, {"measurement": "Tmax", "setting": "[6]", "result": 15, "unit": "min"}, {"measurement": "AUC", "setting": "[7]", "result": 288, "unit": "ng·h/mL"}, {"measurement": "IC50", "setting": "[8]", "result": "> 10", "unit": "µM"}, {"measurement": "Therm_solubility", "setting": "[9]", "result": 6, "unit": "µg/mL"}, {"measurement": "inhibition (INH)", "setting": "Cytochrome P450 2C8", "result": "Not Active"}, {"measurement": "Activity", "setting": "COLO 205", "result": "inactive"}, {"measurement": "Activity", "setting": "[10]", "result": 37.5, "unit": "%"}, {"measurement": "Drug uptake", "setting": "Plasma", "result": "Active"}, {"measurement": "half-life", "setting": "in vivo", "result": 58.2, "unit": "min"}]}
